Screens as filed in PubChem BioAssay.
SKN-1 block: inhibitors of C. elegans SKN-1; C. elegans VP596 Pgst-4::GFP/RFP ratio, acrylamide-induced, 24 h; inhibition, % at 21.8 µM; hit rate 0.49% among 360,000;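 active = interference check ratio from 0.5 to 1.5 plus GFP to RFP signal ratio inhibition reaching or exceeding a fixed threshold, cut at about 30% in these data, passing the limit was not always enough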
NR2E3 ag-1: NR2E3 (human) agonism. GST-NR2E3/biotin-RetCOR TR-FRET, 1536-well. inhibition of corepressor binding, % at 4.78 µM. hit rate 0.12% among 320,000. AID 2300;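 active = percent inhibition above the cutoff of mean plus 3 SD of all tested compounds, set per screening campaign, cut at about 20% in these data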;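 note: 0% = DMSO wells and 100% = biotin wells as full block of FRET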
Target sequence (Q9Y5X4 whole entry, looked up): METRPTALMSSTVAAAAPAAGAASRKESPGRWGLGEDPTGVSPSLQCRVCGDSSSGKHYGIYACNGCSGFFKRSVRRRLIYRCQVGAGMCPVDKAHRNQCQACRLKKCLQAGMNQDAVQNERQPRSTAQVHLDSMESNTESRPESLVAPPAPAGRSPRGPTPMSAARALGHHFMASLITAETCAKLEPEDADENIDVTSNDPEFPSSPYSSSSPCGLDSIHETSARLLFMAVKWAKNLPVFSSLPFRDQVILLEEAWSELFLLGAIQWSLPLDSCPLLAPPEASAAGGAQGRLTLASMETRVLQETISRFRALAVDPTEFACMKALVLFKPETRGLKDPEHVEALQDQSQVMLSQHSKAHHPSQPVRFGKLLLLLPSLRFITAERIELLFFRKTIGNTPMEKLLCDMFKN
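Material: NR2E3–RetCOR corepressor complex | Quantity: 1.35 nM GST-tagged NR2E3 final | Schedule: 5 h at 4 °C | Replication: Singlicate compound wells | Reagent: RetCOR corepressor, biotinylated, 7 nM | Controls: Biotin wells as high control, 0.6% DMSO wells as low control | Signal: TR-FRET, Eu(K)-anti-GST donor, streptavidin-D2 acceptor, ex 340, em 617/671 nm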
NR2E3 ag-2: human photoreceptor-specific nuclear receptor agonism. Q9Y5X4. CHO-S Gal4-NCOR/VP16-NR2E3 two-hybrid, luciferase. inhibition of corepressor binding, % at 3.98 µM. hit rate 0.35% among 360,000. AID 602229;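 active = inhibition above the mean of all tested compounds plus 3 SD, cut at about 70% in these data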;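 note: 0% = DMSO with NR2E3 transfected cells and 100% = cells lacking NR2E3 construct; higher means lower luciferase signal from less NR2E3 corepressor binding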
MT1-MMP act inh: blocks activation of human MT1-MMP; P50281; GFP/RFP ratio change, % at 20 µM; hit rate 0.061% among 360,000; HT1080 RFP-PRO-GFP cells, GFP/RFP ratio fluorescence, overnight; percent of plate control window, DMSO zero; AID 651647;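 active = GFP/RFP ratio change of at least 30% with cell ATP level not reduced by more than half and red fluorescence within 50% of control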
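Assay system: HT1080 RFP-PRO-GFP cells. Benchmarks: DMSO vehicle wells and RFP-L50D-GFP reporter cell wells. Times: overnight cell settling, then overnight compound exposure, 37 °C, 5% CO2. Compound: 20 µM single dose, 1% DMSO. Read-out basis: GFP/RFP fluorescence ratio.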
PG9 binder: PG9 antibody binding by small molecule; TR-FRET gp120-PG9 antibody binding; inhibition, % at 6.7 µM; hit rate 0.43% among 360,000; in the data active = inhibition above about 8.5%
Rev-erbA mod: Rev-erb alpha (human) modulation; P20393; Rev-erbα–FITC-DNA binding, fluorescence polarization, 90 min; activity, % at 10 µM; hit rate 0.79% among 370,000;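 active = activity above about 14%, limit read from the data; passing the limit was not always enough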;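 note: 0% = DMSO wells with 35 nM protein and 100% = DMSO wells with 750 nM protein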
Active calls of the source: *; · = no result shown; ! = not confirmed by another sample. Shown are actives, neighbours in structure and some others; about 1.9% of the full set was active somewhere.

SMILES	SKN-1 block	NR2E3 ag-1	NR2E3 ag-2	MT1-MMP act inh	PG9 binder	Rev-erbA mod
CSC(=NCCCN1CCOCC1)NS(=O)(=O)c1cccs1	43*!	2	-15	2	-2	-2
COc1cc(C)c(Br)cc1S(=O)(=O)NCc1ccccc1	-8	-3	0	1	1	-9
COc1ccccc1C1CN(c2ccc(F)cc2F)N=C1c1cccs1 (stereo not given)	44*	6	-8	-8	1	11
CCN(CC(=O)Nc1ccccc1C(F)(F)F)C(=O)C1CC(=O)N(Cc2ccccc2)C1 (stereo not given)	35*	-2	-8	-2	0	-6
N#C/C(=C\c1ccc(O)c(O)c1)C(=O)c1ccc(O)c(O)c1	9	2	-37	-1	-6	-33
N/C(=N\OC(=O)COc1ccc2ccccc2c1)c1cccnc1	42*	1	-40	1	-1	7
CCN1C(=S)SC(=O)C1=C1C=C(C)OC(C)=C1	44*	3	-23	-40	-2	2
CC(=O)N1CCc2cc(S(=O)(=O)Nc3ccc(C)cc3)ccc21	-8	-2	-34	2	1	4
Fc1cc(Br)ccc1COc1ccc(-c2nnco2)cc1	49*	2	-124	4	1	-3
Cc1ccc(NC(=S)NC(=O)C2CC2)c(C)c1	45*	-3	-77	0	-1	0
CCC(=O)OCC(=O)[C@@]1(OC(=O)CC)[C@@H](C)CC2C3CCC4=CC(=O)C=C[C@]4(C)[C@@]3(F)[C@@H](O)C[C@@]21C (stereo not given in full)	·	·	·	·	·	-7
O=C(Nc1ccc(OC(F)F)c(Cl)c1)c1cccc(OC(F)F)c1	44*	0	-45	8	·	·
O=c1cc(/C=C/c2ccccc2)oc2ccccc12	43*	-5	-89	2	-1	8
O=C(/C=C/c1ccc(Br)cc1)c1ccc(NC2=NCCCS2)cc1	83*	-3	-21	-11	-3	3
O=C1c2cc(Br)ccc2OC2C=CC=CC12 (stereo not given)	42*	·	-14	3	1	3
C[C@@H]1NS(=O)(=O)c2c(F)cccc2O[C@@H]1c1ccccc1	·	·	·	·	0	-1
COC(=O)CSc1nc2cc(C)cc(C)c2cc1C#N	37*	2	-10	-33	-2	1
O=C(/C=C/c1cccs1)c1ccc(N2CCOCC2)cc1	36*	-1	-122	-1	1	2
c1ccc(-c2nc3cc4ccccc4cc3[nH]2)nc1	42*	-3	-64	11	-3	-3
COc1ccc(/C(N)=N/OC(=O)c2ccco2)cc1	51*	0	-124	2	0	0
CC1CCC(C(C)C)C(OC(=O)C[n+]2cccc(C(N)=O)c2)C1 (stereo not given)	38*	-2	-13	-15	1	-1
CC(=O)Nc1cccc(OCC(=O)NS(=O)(=O)c2ccc(Cl)cc2)c1	35*	-3	-41	-2	0	-3
O=C(O)C1=CC(=C(c2ccc(O)c(C(=O)O)c2)c2ccc(O)c(C(=O)O)c2)C=CC1=O	·	30*	·	·	·	·
C(#Cc1ccc2c(c1)COc1c3ccccc3nn1-2)c1ccccc1	37*	2	-48	-12	2	-3
CCC(C)Nc1nc(C)nc2c1oc1ccccc12 (stereo not given)	15	-1	-3	3	1	0
SMILES	SKN-1 block	NR2E3 ag-1	NR2E3 ag-2	MT1-MMP act inh	PG9 binder	Rev-erbA mod
CC(C)[C@@H]1NC(=O)[C@H]2C[C@@]3(C)c4ccccc4N[C@H]3N2C1=O	·	·	·	·	·	7
CC[C@H](NC(=O)[C@H]1O[C@@H](n2cnc3c(=O)[nH]c(N)nc32)[C@H](O)[C@@H]1O)c1ccccc1	·	·	·	·	-1	-2
COCCCn1c(=O)c2ccccc2n(Cc2cccc(C)c2)c1=O	40*	4	-28	-1	-2	2
COC(=O)[C@]12C[C@H](CC(=O)NCc3cccs3)C(=O)N(Cc3ccccc3)C1=C[C@H](COCc1ccccc1)O[C@@H]2C	·	·	·	·	·	-2
Clc1ccccc1-c1ncc(-c2ccccc2)o1	42*	1	-86	1	2	4
Cc1ccc(NC(=O)CNC(=O)c2cccs2)cc1S(=O)(=O)Nc1ccc(Cl)cc1	41*	0	-13	-1	-2	10
Cc1cc(Nc2ccccc2)n(-c2ccccc2)n1	18	3	-1	5	-2	5
COC(=O)C1=C(C)N(Cc2ccccc2C(F)(F)F)C(=NCc2ccccc2)NC1CCc1ccccc1 (stereo not given)	·	·	·	·	-1	0
CCc1nnc2c(NCCc3ccc(OC)c(OC)c3)nc3ccccc3n12	23	·	-24	13	6	-4
C#Cc1ccc2c(c1)COc1c3ccccc3nn1-2	48*	4	-77	2	-2	1
Cc1ccc2c([N+](=O)[O-])c(C)ccc2n1	35*	-5	-6	-9	2	-2
C[C@H](CO)N1C[C@H](C)[C@@H](CN(C)C(=O)CCC(F)(F)F)OCc2cn(nn2)CCCC1=O	·	·	·	·	-2	1
Cc1cc(N2CCN(C(=O)OC(C)(C)C)C[C@@H]2C)ccc1N1CCN(Cc2ccccc2)[C@@H](C)C1	·	·	·	·	0	2
O=C(Nc1nc(-c2ccc(S(=O)(=O)N3CCCC3)cc2)cs1)c1cccs1	38*	-1	-30	-11	0	2
C#CCNC[C@@H]1CSCCS(=O)(=O)N1	·	·	·	·	2	0
Cn1c(=O)c2c(-c3ccccc3)n(-c3ccc(N)cc3)cc2n(C)c1=O	49*	·	-19	-4	-11	-7
CCn1c(C)c(C)c2cc(C(=O)N3CCc4ccccc4C3)ccc21	42*	-2	-55	-5	0	2
COc1ccc(Nc2nc(N)c(C(=O)c3ccc(OC)cc3)s2)cc1	9	-1	-36	-13	-1	-3
CN1/C(=C\C(=O)COC(=O)Cn2nnc(-c3ccccc3)n2)C(C)(C)c2ccccc21	66	2	5	39*	0	-9
COC(=O)c1cc2c(c3c4cc(F)ccc4n(S(=O)(=O)c4ccc(C)cc4)c13)C(=O)N(Cc1ccccc1OC)C2	·	·	·	·	-2	6
Cc1ccc(S(=O)(=O)N2[C@@H](c3ccc(C(C)(C)C)cc3)C(C(=O)O)=CC[C@H]2c2ccc(C(C)C)cc2)cc1	-4	·	-4	-8	1	-29
CCc1ccc(-c2nn(-c3cc(Cl)ccc3[N+](=O)[O-])c(=O)c3ccccc23)cc1	37*	·	-25	-4	2	1
CCOC(=O)N1CCN(C(=O)C[C@H]2C[C@@]3(C(=O)OC)C(=C[C@H](COCc4ccccc4)O[C@@H]3C)N(Cc3ccco3)C2=O)CC1	·	·	·	·	·	8
